# The source made the active and inactive calls. The calls are words filed in the database; no cut-off is given here.
# Legend:
# Rattus norvegicus [1] = organism: Rattus norvegicus; assay: Positive allosteric modulation of rat alpha1beta2gamma2S GABAA receptor expressed in Xenopus laevis oocytes assessed as potentiation of GABA-induced chloride current at 100 uM by two-microelectrode voltage clamp electrophysiology relative to control; format: cell-based
# Rattus norvegicus [2] = organism: Rattus norvegicus; assay: Agonist activity at rat alpha1beta2gamma2S GABAA receptor expressed in Xenopus laevis oocytes assessed as direct activation of chloride current in absence of GABA at 0.1 to 30 uM by two-microelectrode voltage clamp electrophysiology
# [3] = Positive allosteric modulation of rat alpha1beta2gamma2S GABAA receptor expressed in Xenopus laevis oocytes assessed as potentiation of GABA-induced chloride current by two-microelectrode voltage clamp electrophysiology; format: cell-based
# Procedure, shortened: (§1)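 Rat α1β2γ2s cRNAs (1:1:10) were injected into collagenase-treated Xenopus oocytes, which were kept at 18 °C in ND96 and recorded on days 1–5. Two-electrode clamp was held at −70 mV in bath containing 90 mM NaCl and 5 mM HEPES, pH 7.4. Compound at 0.1–300 μM was co-applied with GABA EC5–10 by fast perfusion, with 1% DMSO final. Enhancement is I(GABA+Comp)/IGABA − 1, given as mean ± SE from four oocytes across three batches.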
# Rattus norvegicus [4] = organism: Rattus norvegicus; assay: Positive allosteric modulation of rat alpha1beta2gamma2S GABAA receptor expressed in Xenopus laevis oocytes assessed as potentiation of GABA-induced chloride current by two-microelectrode voltage clamp electrophysiology relative to control; format: cell-based; procedure, shortened: as §1
# Rattus norvegicus [5] = organism: Rattus norvegicus; assay: Positive allosteric modulation of rat alpha1beta2gamma2S GABAA receptor expressed in Xenopus laevis oocytes assessed as potentiation of GABA-induced chloride current at 300 uM by two-microelectrode voltage clamp electrophysiology; format: cell-based; procedure, shortened: as §1
# Rattus norvegicus [6] = organism: Rattus norvegicus; assay: Positive allosteric modulation of rat alpha1beta2gamma2S GABAA receptor expressed in Xenopus laevis oocytes assessed as potentiation of GABA-induced chloride current at 1 uM by two-microelectrode voltage clamp electrophysiology relative to control; format: cell-based
# Procedure, shortened: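 Rat α1β2γ2s cRNAs (1:1:10) injected into collagenase-defolliculated oocytes, kept at 18 °C in ND96 with penicillin-streptomycin, and recorded on days 1–5. Test agent applied by fast perfusion with GABA EC5–10 in 1% DMSO final. Enhancement = I(GABA+Comp)/IGABA − 1.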
structure (smiles),measurement,setting,value
CC(C)=CCc1c(O)c(CCC(C)(C)O)cc2c1O[C@H](c1ccc(O)cc1)[C@@H](O)C2=O,%max,Rattus norvegicus [1],-26%
CC(C)=CCc1c(O)ccc2c(=O)c(-c3ccc(O)cc3O)coc12,Activity,Rattus norvegicus [2],inactive
same,EC50,[3],2.8 µM
same,Emax,Rattus norvegicus [4],553%
same,%max,Rattus norvegicus [1],560%
CO/C(=C\c1ccccc1)C(=O)c1ccc(O)cc1O,%max,Rattus norvegicus [1],228%
CC(C)=CCc1cc2c(cc1O)OCC(c1ccc(O)cc1O)C2=O (stereo unspecified),%max,Rattus norvegicus [1],199%
Oc1ccc2c(c1)OC[C@H]1c3cc4ccoc4cc3O[C@@H]21,%max,Rattus norvegicus [1],213%
CC(C)=CCc1cc2c(cc1O)O[C@H]1c3ccc(O)c(O)c3OC[C@@H]21,Activity,Rattus norvegicus [2],inactive
same,Activity,Rattus norvegicus [5],inactive
same,EC50,[3],18.8 µM
same,Emax,Rattus norvegicus [4],491%
same,%max,Rattus norvegicus [1],454%
CO[C@H](Cc1ccccc1)C(=O)c1ccc(O)cc1O,%max,Rattus norvegicus [1],88.8%
O=C1c2ccc(O)cc2O[C@H](c2ccccc2)[C@H]1O,%max,Rattus norvegicus [1],11.7%
CC(C)=CCc1c(O)ccc2c1OCC(c1ccc(O)cc1O)C2=O (stereo unspecified),%max,Rattus norvegicus [1],361%
CN1C(=O)CN=C(c2ccccc2)c2cc(Cl)ccc21,Activity,Rattus norvegicus [6],231%
CC(C)(O)CCc1cc2c(cc1O)O[C@H]1c3ccc(O)cc3OC[C@@H]21,Activity,Rattus norvegicus [2],inactive
same,Activity,Rattus norvegicus [5],inactive
same,EC50,[3],8.6 µM
same,Emax,Rattus norvegicus [4],640%
same,%max,Rattus norvegicus [1],489%
CC(C)=CCc1cc2c(c(CC=C(C)C)c1O)O[C@H](c1ccc(O)cc1)[C@@H](O)C2=O,%max,Rattus norvegicus [1],287%
Oc1ccc2c(c1)OC[C@H]1c3cc4c(cc3O[C@@H]21)OCO4,%max,Rattus norvegicus [1],238%
CC(C)=CCc1c(O)ccc2c(=O)c(-c3ccc(O)cc3)coc12,%max,Rattus norvegicus [1],192%
CC(C)=CCc1c(O)ccc2c1O[C@H](c1ccc(O)cc1)[C@@H](O)C2=O,%max,Rattus norvegicus [1],272%
CC1(C)C=Cc2cc3c(cc2O1)O[C@H]1c2ccc(O)cc2OC[C@@H]31 [ISONEORAUTENOL],Activity,Rattus norvegicus [2],inactive
same,Activity,Rattus norvegicus [5],inactive
same,EC50,[3],40.7 µM
same,Emax,Rattus norvegicus [4],771%
same,%max,Rattus norvegicus [1],388%

# From ChEMBL document CHEMBL3120055, “HPLC-based activity profiling for GABAA receptor modulators in Adenocarpus cincinnatus” (J Nat Prod, 2014)
